Data published in ChEMBL document CHEMBL1126584 (J Med Chem, 1993).

These compounds were tested against T1, D(2) dopamine receptor (Rattus norvegicus, UniProt P61169) (assay: Binding affinity against D2 receptor in rat corpus striatum using [3H]sulpiride as the radioligand).
Type: tissue-based
Summary of the method: (§1)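 Fresh rat striatum homogenised in 50 mM Tris-HCl pH 7.5, pellet resuspended in buffer with 100 mM NaCl to 3.75 mg wet weight/mL. Incubated with 3 nM [3H]sulpiride for 60 min at 25 °C, in triplicate; 10 μM haloperidol defined nonspecific binding. Filtration on polyethyleneimine-treated filters; IC50 from concentration-response curves converted to Ki by Cheng-Prusoff; mean of at least three determinations.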

T1 sequence (P61169 whole entry): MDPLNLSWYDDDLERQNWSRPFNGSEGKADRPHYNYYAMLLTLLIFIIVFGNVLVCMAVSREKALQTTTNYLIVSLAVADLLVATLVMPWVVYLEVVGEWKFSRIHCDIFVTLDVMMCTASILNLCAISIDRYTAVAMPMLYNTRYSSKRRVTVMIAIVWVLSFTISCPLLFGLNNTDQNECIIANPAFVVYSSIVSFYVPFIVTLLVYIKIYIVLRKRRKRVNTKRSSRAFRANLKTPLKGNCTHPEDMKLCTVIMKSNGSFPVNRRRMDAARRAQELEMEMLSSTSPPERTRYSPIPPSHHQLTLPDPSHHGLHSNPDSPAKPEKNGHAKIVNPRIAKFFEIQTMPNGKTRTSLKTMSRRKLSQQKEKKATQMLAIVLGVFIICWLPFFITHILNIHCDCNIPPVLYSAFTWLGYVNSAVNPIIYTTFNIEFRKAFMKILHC

Compared with `c1ccc2c3c([nH]c2c1)CC1CCC3N1CCCCc1nccs1` (stereo not drawn), `c1csc(CCCCN2C3CCC2c2c([nH]c4ccccc24)C3)c1` (stereo not drawn) is 3.6-fold lower in Ki: 2230 nM for the first, 620 nM for the second. The second binds more tightly here.

Compared with `c1ccc2c(c1)CN(CCN1C3CCC1c1c([nH]c4ccccc14)C3)C2` (stereo not drawn), `c1ccc(CCCCN2C3CCC2c2c([nH]c4ccccc24)C3)cc1` (stereo not drawn) is 2.7-fold lower in Ki: 2000 nM for the first, 733 nM for the second.

First: Fc1ccc2[nH]c3c(c2c1)C1CCC(C3)N1Cc1ccccc1 (stereo not drawn)
Second: O=C(CCCN1C2CCC1c1c([nH]c3ccccc13)C2)c1ccc(F)cc1 (stereo not drawn)
The Ki of the first is 9-fold higher: 2420 nM for the first, 270 nM for the second. The second binds more tightly here.

`CCN1C2CCC1c1c([nH]c3ccccc13)C2` (stereo not drawn) and `CCCN1C2CCC1c1c([nH]c3ccccc13)C2` (stereo not drawn) cannot be ordered by Ki: > 10000 nM for the first, 11200 nM for the second.

Going from `CN(CCN1C2CCC1c1c([nH]c3ccccc13)C2)C(=O)Cc1ccc(Cl)c(Cl)c1` (stereo not drawn) to `c1coc(CCCCN2C3CCC2c2c([nH]c4ccccc24)C3)c1` (racemic), the Ki falls from 3790 nM to 1270 nM (3-fold). The second binds more tightly here.

Going from `c1ccc(-n2c3c(c4ccccc42)C2CCC(C3)N2)cc1` (stereo not drawn) to `c1ccc(CCCCN2C3CCC2c2c(n(-c4ccccc4)c4ccccc24)C3)cc1` (stereo not drawn), the Ki falls from 10000 nM to 1570 nM (6.4-fold).

First: O=C1CC2(CCCC2)CC(=O)N1CCCCN1C2CCC1c1c([nH]c3ccccc13)C2 (stereo not drawn)
Second: c1coc(CCCCN2C3CCC2c2c([nH]c4ccccc24)C3)c1 (single isomer, unassigned; (+))
The Ki of the first is 9.1-fold higher: 3000 nM for the first, 330 nM for the second.

Compared with `CC/C=C/N1C2CCC1c1c([nH]c3ccccc13)C2` (stereo not drawn), `c1coc(CCCCN2C3CCC2c2c([nH]c4ccccc24)C3)c1` (single isomer, unassigned; (-)) is 4.4-fold higher in Ki: 710 nM for the first, 3150 nM for the second. The first binds more tightly here.

`c1coc(CCCCN2C3CCC2c2c([nH]c4ccccc24)C3)c1` (stereo in doubt; 40) gave a Ki of 1270 nM.

Each compound was assayed against T1, D(2) dopamine receptor (assay: Compound was tested for binding affinity against D2 receptor in rat corpus striatum, using [3H]sulpiride as the radioligand).
Type: tissue-based
Summary of the method: as §1

With `c1ccc2c3c([nH]c2c1)CC1CCC3N1` (stereo not drawn) the Ki was > 100000 nM.
